Calls of active or inactive are those of the source. The calls are words filed in the database; no cut-off is given here.
Key:
[1] = Cmax in BALB/C mouse spleen at 10 mg/kg, iv by LC/MS-MS analysis; type: ADME, organism-based
Summary of the method: (§1)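 Female BALB/c mice received a single 10mg/kg bolus i.v. or p.o. Plasma (and spleen homogenate) extracted with methanol containing internal standards. Concentrations were measured by LC/MS-MS and PK parameters calculated with modelling software.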

[2] = target: Serine/threonine-protein kinase D1 (Homo sapiens, UniProt Q15139); test: Inhibition of PRKD1 (unknown origin) by 33P radiometric kinase assay
[3] = target: Serine/threonine-protein kinase PAK 2 (Homo sapiens) (UniProt Q13177); test: Inhibition of human PAK2 assessed as remaining activity at 10 uM in presence of ATP by radiometric kinase assay relative to control
[4] = target: Serine/threonine-protein kinase pim-1 (Homo sapiens) (UniProt P11309); test: Inhibition of human PIM1 assessed as remaining activity at 10 uM in presence of ATP by radiometric kinase assay relative to control
[5] = target: MAP/microtubule affinity-regulating kinase 4 (Homo sapiens) (UniProt Q96L34); test: Inhibition of human MARK4 assessed as remaining activity at 10 uM in presence of ATP by radiometric kinase assay relative to control
MAP/microtubule affinity-regulating kinase 4 (Homo sapiens), sequence (Q96L34 whole entry): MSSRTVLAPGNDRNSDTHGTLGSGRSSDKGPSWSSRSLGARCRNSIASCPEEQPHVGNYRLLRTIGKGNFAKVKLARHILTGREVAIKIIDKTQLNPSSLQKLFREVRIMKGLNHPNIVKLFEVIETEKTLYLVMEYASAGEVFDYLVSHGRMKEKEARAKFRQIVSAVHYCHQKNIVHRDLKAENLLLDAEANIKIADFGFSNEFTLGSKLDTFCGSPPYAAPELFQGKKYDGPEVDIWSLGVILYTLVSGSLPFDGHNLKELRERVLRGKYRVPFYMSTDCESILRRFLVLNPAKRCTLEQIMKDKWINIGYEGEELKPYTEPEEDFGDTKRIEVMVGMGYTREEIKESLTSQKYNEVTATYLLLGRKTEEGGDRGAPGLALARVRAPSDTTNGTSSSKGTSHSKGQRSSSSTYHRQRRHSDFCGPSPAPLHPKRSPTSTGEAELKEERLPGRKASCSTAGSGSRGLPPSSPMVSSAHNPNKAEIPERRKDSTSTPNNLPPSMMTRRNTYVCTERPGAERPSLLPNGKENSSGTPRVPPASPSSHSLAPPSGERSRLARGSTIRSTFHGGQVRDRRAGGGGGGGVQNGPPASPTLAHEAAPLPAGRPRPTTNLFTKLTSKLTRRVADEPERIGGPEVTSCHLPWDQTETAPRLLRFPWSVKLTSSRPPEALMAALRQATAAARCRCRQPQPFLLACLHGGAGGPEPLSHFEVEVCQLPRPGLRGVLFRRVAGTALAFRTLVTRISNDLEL

[6] = Toxicity in CRTac:Ncr-Fox1 mouse xenografted with human HT-29 cells assessed as body weight at 150 mg/kg, po administered for 10 days in presence of irinotecan relative to control; type: organism-based; conditions: in vivo, 240 h, time 10 day
[7] = target: Cyclin-dependent kinase 1 (Homo sapiens) (UniProt P06493); test: Inhibition of human CDK1 by DELFIA assay
[8] = target: NUAK family SNF1-like kinase 1 (Homo sapiens, UniProt O60285); test: Inhibition of human NUAK1 by FRET based Z-LYTE kinase assay
NUAK family SNF1-like kinase 1, sequence (O60285 whole entry): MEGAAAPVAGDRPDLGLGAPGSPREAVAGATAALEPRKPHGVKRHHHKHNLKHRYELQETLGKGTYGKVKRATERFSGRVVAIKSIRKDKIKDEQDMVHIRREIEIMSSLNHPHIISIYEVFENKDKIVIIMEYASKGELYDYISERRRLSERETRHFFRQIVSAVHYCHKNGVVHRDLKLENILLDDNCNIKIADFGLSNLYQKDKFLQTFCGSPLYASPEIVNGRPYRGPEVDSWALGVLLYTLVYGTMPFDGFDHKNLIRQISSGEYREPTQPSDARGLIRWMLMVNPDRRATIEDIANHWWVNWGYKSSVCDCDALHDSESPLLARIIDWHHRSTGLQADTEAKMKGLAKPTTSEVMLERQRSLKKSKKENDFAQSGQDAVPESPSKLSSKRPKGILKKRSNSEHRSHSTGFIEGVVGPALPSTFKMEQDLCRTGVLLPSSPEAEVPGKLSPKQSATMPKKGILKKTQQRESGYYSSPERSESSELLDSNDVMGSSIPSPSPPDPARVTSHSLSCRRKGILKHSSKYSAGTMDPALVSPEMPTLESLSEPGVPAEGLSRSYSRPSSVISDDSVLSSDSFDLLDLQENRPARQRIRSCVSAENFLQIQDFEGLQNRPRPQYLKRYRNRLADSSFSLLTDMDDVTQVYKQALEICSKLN

[9] = target: Myosin light chain kinase, smooth muscle (Homo sapiens) (UniProt Q15746); test: Inhibition of human SmMLCK assessed as remaining activity at 10 uM in presence of ATP by radiometric kinase assay relative to control
[10] = Toxicity in CRTac:Ncr-Fox1 mouse xenografted with human Calu-6 cells assessed as body weight at 150 mg/kg, po administered for 3 days in presence of gemcitabine relative to control; type: organism-based; conditions: in vivo, 72 h, time 3 day
[11] = target: Serine/threonine-protein kinase N2 (Homo sapiens) (UniProt Q16513); test: Inhibition of human PRK2 assessed as remaining activity at 10 uM in presence of ATP by radiometric kinase assay relative to control
Serine/threonine-protein kinase N2 (Homo sapiens), sequence (Q16513 whole entry, looked up): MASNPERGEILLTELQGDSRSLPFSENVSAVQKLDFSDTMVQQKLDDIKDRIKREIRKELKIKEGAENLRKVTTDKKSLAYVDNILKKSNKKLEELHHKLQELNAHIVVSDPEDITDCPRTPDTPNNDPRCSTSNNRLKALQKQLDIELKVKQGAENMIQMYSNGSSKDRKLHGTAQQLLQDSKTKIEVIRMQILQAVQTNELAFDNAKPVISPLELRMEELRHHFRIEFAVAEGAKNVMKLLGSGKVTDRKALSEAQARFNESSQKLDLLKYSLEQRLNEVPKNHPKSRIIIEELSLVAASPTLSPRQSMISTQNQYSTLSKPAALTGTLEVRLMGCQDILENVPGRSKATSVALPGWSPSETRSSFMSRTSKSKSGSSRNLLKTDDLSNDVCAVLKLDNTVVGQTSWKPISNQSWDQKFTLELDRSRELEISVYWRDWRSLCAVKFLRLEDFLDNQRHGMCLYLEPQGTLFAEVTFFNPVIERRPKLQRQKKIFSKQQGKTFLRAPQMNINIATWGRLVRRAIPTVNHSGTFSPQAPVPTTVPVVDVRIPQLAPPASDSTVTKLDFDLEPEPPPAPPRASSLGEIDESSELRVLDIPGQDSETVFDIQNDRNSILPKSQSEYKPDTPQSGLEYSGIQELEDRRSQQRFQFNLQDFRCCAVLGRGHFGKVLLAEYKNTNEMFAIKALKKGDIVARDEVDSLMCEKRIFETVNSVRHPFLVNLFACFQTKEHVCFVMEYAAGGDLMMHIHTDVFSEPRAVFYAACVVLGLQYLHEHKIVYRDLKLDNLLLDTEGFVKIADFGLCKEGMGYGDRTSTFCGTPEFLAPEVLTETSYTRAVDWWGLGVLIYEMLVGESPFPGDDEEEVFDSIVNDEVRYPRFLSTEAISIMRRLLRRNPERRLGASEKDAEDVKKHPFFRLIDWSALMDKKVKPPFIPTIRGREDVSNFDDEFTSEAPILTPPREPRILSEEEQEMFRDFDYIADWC

[12] = target: Tyrosine-protein kinase SYK (Homo sapiens) (UniProt P43405); test: Inhibition of human SYK assessed as remaining activity at 10 uM in presence of ATP by radiometric kinase assay relative to control
[13] = AUC (0 to infinity) in BALB/C mouse spleen at 10 mg/kg, iv by LC/MS-MS analysis; type: ADME, organism-based
Mus musculus = test: In vivo inhibition of CHK1 in CRTac:Ncr-Fox1 athymic mouse xenografted with human Calu-6 cells assessed as enhanced phosphorylation of CHK1 on S345 at 150 mg/kg, po in presence of gemcitabine and carboplatin by Western blotting analysis; type: functional, organism-based
Summary of the method: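 Female CRTac:Ncr-Fox1(nu) athymic mice carried s.c. Calu6 xenografts. Tumors were taken 6h after the last inhibitor dose, lysed in CHAPS buffer, and immunoblotted with GAPDH as loading control.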

[14] = target: Ephrin type-B receptor 4 (Homo sapiens) (UniProt P54760); test: Inhibition of human EPH-B4 assessed as remaining activity at 10 uM in presence of ATP by radiometric kinase assay relative to control
[15] = target: Misshapen-like kinase 1 (Homo sapiens) (UniProt Q8N4C8); test: Inhibition of human MINK1 assessed as remaining activity at 10 uM in presence of ATP by radiometric kinase assay relative to control
Misshapen-like kinase 1 (Homo sapiens), sequence (Q8N4C8 whole entry, looked up): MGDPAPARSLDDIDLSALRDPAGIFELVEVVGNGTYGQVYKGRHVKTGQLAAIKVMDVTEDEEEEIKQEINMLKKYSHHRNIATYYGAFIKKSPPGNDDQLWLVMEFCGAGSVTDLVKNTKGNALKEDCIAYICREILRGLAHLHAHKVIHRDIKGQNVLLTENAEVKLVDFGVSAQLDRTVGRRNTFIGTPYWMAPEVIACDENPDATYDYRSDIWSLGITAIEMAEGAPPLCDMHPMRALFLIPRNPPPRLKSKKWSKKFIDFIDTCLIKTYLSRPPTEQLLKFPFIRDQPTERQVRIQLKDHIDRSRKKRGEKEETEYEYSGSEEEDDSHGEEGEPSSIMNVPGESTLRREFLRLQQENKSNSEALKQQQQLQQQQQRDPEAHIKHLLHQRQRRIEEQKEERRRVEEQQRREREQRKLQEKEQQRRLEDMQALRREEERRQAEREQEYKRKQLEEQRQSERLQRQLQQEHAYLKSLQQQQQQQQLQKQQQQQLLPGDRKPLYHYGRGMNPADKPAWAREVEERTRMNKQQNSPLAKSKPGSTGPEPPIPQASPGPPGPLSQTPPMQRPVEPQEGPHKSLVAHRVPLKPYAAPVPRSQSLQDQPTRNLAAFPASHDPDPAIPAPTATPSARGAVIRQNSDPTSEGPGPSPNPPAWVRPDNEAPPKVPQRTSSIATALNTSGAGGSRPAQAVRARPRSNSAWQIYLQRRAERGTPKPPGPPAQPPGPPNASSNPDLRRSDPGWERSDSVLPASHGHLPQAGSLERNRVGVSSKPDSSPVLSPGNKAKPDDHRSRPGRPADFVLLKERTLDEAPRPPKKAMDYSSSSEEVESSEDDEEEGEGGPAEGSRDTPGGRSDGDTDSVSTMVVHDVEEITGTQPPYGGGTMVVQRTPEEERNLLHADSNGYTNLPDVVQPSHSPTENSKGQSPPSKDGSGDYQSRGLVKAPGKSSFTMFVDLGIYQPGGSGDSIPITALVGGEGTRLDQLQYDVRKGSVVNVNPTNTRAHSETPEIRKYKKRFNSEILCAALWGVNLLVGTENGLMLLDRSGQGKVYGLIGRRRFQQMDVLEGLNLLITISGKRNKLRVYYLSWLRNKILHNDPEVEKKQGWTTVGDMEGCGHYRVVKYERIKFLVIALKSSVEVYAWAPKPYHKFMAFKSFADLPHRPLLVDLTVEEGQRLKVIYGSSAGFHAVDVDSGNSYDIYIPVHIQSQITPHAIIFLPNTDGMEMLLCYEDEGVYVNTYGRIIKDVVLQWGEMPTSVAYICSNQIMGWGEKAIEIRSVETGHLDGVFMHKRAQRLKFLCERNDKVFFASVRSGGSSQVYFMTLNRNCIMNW

[16] = target: Tyrosine-protein kinase ZAP-70 (Homo sapiens) (UniProt P43403); test: Inhibition of human ZAP70 assessed as remaining activity at 10 uM in presence of ATP by radiometric kinase assay relative to control
[17] = target: Serine/threonine-protein kinase TBK1 (Homo sapiens) (UniProt Q9UHD2); test: Inhibition of human TBK1 assessed as remaining activity at 10 uM in presence of ATP by radiometric kinase assay relative to control
Serine/threonine-protein kinase TBK1 (Homo sapiens), sequence (Q9UHD2 whole entry): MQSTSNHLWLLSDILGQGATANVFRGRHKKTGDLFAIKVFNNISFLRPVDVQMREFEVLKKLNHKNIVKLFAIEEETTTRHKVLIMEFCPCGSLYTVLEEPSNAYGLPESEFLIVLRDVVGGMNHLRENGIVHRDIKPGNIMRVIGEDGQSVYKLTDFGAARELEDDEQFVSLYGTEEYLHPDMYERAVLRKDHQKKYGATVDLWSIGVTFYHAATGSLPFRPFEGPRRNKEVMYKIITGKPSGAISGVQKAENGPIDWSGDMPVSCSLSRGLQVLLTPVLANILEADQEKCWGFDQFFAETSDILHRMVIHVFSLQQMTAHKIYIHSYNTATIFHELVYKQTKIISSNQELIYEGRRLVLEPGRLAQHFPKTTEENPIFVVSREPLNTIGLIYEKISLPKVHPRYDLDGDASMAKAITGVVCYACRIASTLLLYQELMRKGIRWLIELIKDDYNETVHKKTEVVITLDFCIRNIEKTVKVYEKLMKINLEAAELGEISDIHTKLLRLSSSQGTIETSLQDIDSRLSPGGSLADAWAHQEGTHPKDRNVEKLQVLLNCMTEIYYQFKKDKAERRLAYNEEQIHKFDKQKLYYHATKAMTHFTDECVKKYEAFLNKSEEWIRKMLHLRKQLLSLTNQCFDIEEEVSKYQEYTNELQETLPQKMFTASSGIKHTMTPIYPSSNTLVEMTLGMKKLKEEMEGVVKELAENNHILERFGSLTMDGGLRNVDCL

[18] = Cmax in BALB/C mouse plasma at 10 mg/kg, iv by LC/MS-MS analysis; type: ADME, organism-based; summary of the method: as §1
[19] = Plasma protein binding in nude mouse at 10 uM; type: ADME, cell-free
[20] = Toxicity in Emu-Myc driven transgenic mouse transplant model of B-cell lymphoma assessed as reduction in weight of kidney at 150 mg/kg, po administered for 9 days; type: organism-based; conditions: in vivo, 216 h, time 9 day
[21] = Half life in BALB/C mouse spleen at 10 mg/kg, iv by LC/MS-MS analysis; type: ADME, organism-based
Summary of the method: (§2)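 Female BALB/c mice received a single bolus of 10mg/kg, either i.v. or p.o. The oral vehicle was DPTW (10% DMSO, 20% PEG400, 5% Tween 80, 65% water). Plasma and spleen homogenates were extracted with methanol containing internal standards. Drug levels were measured by LC/MS-MS, and pharmacokinetic parameters were calculated from the concentration-time profiles.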

[22] = Half life in BALB/C mouse spleen at 10 mg/kg, po by LC/MS-MS analysis; type: ADME, organism-based; summary of the method: as §2
[23] = target: Serine/threonine-protein kinase MARK1 (Homo sapiens) (UniProt Q9P0L2); test: Inhibition of human MARK1 assessed as remaining activity at 10 uM in presence of ATP by radiometric kinase assay relative to control
[24] = target: Tyrosine-protein kinase ABL1 (Homo sapiens) (UniProt P00519); test: Inhibition of human ABL assessed as remaining activity at 10 uM in presence of ATP by radiometric kinase assay relative to control
[25] = target: Serine/threonine-protein kinase PAK 4 (Homo sapiens) (UniProt O96013); test: Inhibition of human PAK4 assessed as remaining activity at 10 uM in presence of ATP by radiometric kinase assay relative to control
Serine/threonine-protein kinase PAK 4 (Homo sapiens), sequence (O96013 whole entry, looked up): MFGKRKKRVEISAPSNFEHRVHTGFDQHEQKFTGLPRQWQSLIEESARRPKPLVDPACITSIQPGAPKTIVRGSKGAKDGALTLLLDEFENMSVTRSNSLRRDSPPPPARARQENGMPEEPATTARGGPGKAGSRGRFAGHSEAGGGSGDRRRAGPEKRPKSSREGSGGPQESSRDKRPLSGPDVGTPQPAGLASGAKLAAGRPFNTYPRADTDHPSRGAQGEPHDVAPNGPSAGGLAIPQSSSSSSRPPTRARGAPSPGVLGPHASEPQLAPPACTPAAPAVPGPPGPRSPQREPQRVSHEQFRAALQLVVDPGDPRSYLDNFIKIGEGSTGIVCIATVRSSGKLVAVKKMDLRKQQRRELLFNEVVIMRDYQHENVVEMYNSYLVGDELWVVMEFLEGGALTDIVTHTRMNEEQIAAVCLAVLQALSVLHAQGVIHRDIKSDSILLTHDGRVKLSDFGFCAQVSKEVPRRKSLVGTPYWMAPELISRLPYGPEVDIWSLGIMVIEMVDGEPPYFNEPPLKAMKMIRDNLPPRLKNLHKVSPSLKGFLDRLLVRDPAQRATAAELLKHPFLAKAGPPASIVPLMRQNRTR

[26] = target: Glycogen synthase kinase-3 beta (Homo sapiens) (UniProt P49841); test: Inhibition of human GSK3b assessed as remaining activity at 10 uM in presence of ATP by radiometric kinase assay relative to control
[27] = Toxicity in Emu-Myc driven transgenic mouse transplant model of B-cell lymphoma assessed as change in water consumption at 150 mg/kg, po administered for 9 days; type: organism-based; conditions: in vivo, 216 h, time 9 day
[28] = target: Serine/threonine-protein kinase STK11 (Homo sapiens) (UniProt Q15831); test: Inhibition of human LKB1 assessed as remaining activity at 10 uM in presence of ATP by radiometric kinase assay relative to control
[29] = target: Proto-oncogene tyrosine-protein kinase Src (Homo sapiens) (UniProt P12931); test: Inhibition of human Src assessed as remaining activity at 10 uM in presence of ATP by radiometric kinase assay relative to control

With `N#Cc1cnc(Nc2cc(NC[C@H]3CNCCO3)c(C(F)(F)F)cn2)cn1` [SRA-737] the Cmax [1] was 44.7 µM, the IC50 [2] was 0.298 µM and the Activity [3] was 96%. For the same compound, the Activity [4] was 56%, the Activity [5] was 39% and the Activity [6] was 98%. The IC50 [7] was 2.44 µM, the IC50 [8] was 0.711 µM and the Activity [9] was 84%. It also gave an Activity [10] of 98%, an Activity [11] of 67% and an Activity [12] of 84%. The AUC(0-inf) [13] was 262 µM·h, the Activity (Mus musculus) was “Active” and the Activity [14] was 81%. It also gave an Activity [15] of 44%, an Activity [16] of 93% and an Activity [17] of 71%. For the same compound, the Cmax [18] was 4 µM, the PPB [19] was 75.6% and the Activity [20] was “Toxic”. It also gave a half-life [21] of 2.76 h, a half-life [22] of 3.11 h and an Activity [23] of 43%. The Activity [24] was 93%, the Activity [25] was 49% and the Activity [26] was 47%. For the same compound, the Activity [27] was “Non-Toxic”, the Activity [28] was 44% and the Activity [29] was 93%.
